Active and inactive are the calls of the source. The rule behind the calls is not given here.
How the values were obtained:
Assay type in all cases: functional, cell-based
[1] = test system: KB-CV60; experiment: Reversal of multidrug resistance in human KB-CV60 cells after 72 hrs by MTT assay
In short: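 KB-CV60 MDR line (selected from KB-3-1, kept in 1 µg/mL cepharanthine and 60 ng/mL vincristine), RPMI 1640 with 10% newborn calf serum; 10 000 cells/well, 24 h preincubation at 37 °C, 5% CO2; anticancer agent plus sample for 48 h; MTT 3 h, formazan in DMSO, A540 gives % growth inhibition.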

[2] = test system: KB-C2; experiment: Reversal of multidrug resistance in human KB-C2 cells after 72 hrs by MTT assay
In short: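 KB-C2 MDR line (selected from KB-3-1, kept in 2 µg/mL colchicine), RPMI 1640 with 10% newborn calf serum; 10 000 cells/well, 24 h preincubation at 37 °C, 5% CO2; colchicine plus sample added for 48 h; MTT 3 h, formazan in DMSO, absorbance 540 nm gives % growth inhibition; cytotoxicity checked in parental KB-3-1.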

[3] = test system: NBT2; experiment: Induction of multinuclei formation in rat NBT2 cells assessed as inhibition of cytokinesis at 0.5 to 2 ug/mL after 72 hrs
In short: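 Rat bladder epithelial NBT-II cells in modified Eagle's medium with 10% heat-inactivated FBS, streptomycin, amphotericin B and glutamic acid; exposed to graded briarane concentrations at 37 °C for 72 h; multinucleation scored by microscopy at 48 and 72 h.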

| SMILES | Activity [1] | Activity [2] | Activity [3] |
| --- | --- | --- | --- |
| C=C1/C=C/[C@H](OC(C)=O)[C@@]2(C)[C@@H](OC(C)=O)C[C@H]3O[C@@]3(C)[C@@H]2[C@H](OC(C)=O)[C@]2(O)[C@@H](C)C(=O)O[C@H]2[C@H]1Cl | inactive | inactive | – |
| C=C1/C=C\[C@@H](OC(C)=O)[C@@]2(C)C=C[C@@H](OC(C)=O)[C@](O)(COC(C)=O)[C@@H]2[C@H](OC(C)=O)[C@]2(O)[C@@H](C)C(=O)O[C@H]2[C@H]1Cl | – | – | Active |
| CC(=O)OCC1=C/[C@@H]2OC(=O)[C@H](C)[C@@]2(O)[C@@H](OC(C)=O)[C@H]2[C@]3(C)O[C@@H]3C[C@H](OC(C)=O)[C@]2(C)[C@@H](OC(C)=O)\C=C\1 | inactive | inactive | – |
| CCC(=O)O[C@@H]1C[C@H](OC(C)=O)[C@]2(C)[C@H](OC(C)=O)/C=C\C(CCl)=C/[C@@H]3OC(=O)[C@H](C)[C@@]3(O)[C@@H](OC(C)=O)[C@H]2[C@]1(C)O | inactive | inactive | – |
| C=C1CC[C@@H](OC(C)=O)[C@@]2(C)[C@@H](OC(C)=O)CC[C@@]3(CO3)[C@@H]2[C@H](OC(C)=O)[C@]2(O)[C@@H](C)C(=O)O[C@H]2[C@H]1Cl | – | – | Active |
| C=C1[C@H](Cl)[C@@H]2OC(=O)[C@H](C)[C@]23O[C@@]1(O)C[C@H](OC(C)=O)[C@]1(C)[C@H]([C@@H](C)[C@H](OC(=O)c2ccccc2)C[C@@H]1OC(C)=O)[C@@H]3OC(C)=O | Active | Active | – |

From ChEMBL document CHEMBL1148203, “Briarane diterpenes from two species of octocorals, Ellisella sp. and Pteroeides sp” (J Nat Prod, 2004)
